Test results published in ChEMBL document CHEMBL2157989, “Synthesis and biological evaluation of antibody conjugates of phosphate prodrugs of cytotoxic DNA alkylators for the targeted treatment of cancer” (J Med Chem, 2012).

Tests used:
[1] = Solubility in dichloromethane at 1.5 mg sonicated for 45 mins followed by centrifugation for 45 mins by UV/Vis spectroscopy; assay type: physicochemical; settings: 0.75 h
[2] = Solubility in DMA at 1.5 mg sonicated for 45 mins followed by centrifugation for 45 mins by UV/Vis spectroscopy; assay type: physicochemical; settings: 0.75 h
How it was run: (§1)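 Solid compound (~1.5 mg) in the stated solvent was sonicated 45 min, then centrifuged at 1400g for 45 min. The supernatant concentration was read by UV/vis at 340 nm, using ε = 41500 M⁻¹ cm⁻¹ for the free phenols and 34500 M⁻¹ cm⁻¹ for the phosphate prodrugs (pH 7.0 values).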

Ramos = assay: Cytotoxicity against human Ramos cells assessed as cell survival after 72 hrs by clonogenic assay; assay type: functional, cell-based
How it was run: (§2)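 Cells were kept in RPMI 1640 with 10% heat-inactivated FBS at 37 °C and 6% CO₂. They were plated at 1000–5000 cells/well and exposed to 0–3 nM test agent for 72 h. Medium was then replaced and colonies grew for 7–10 days in total after plating. Colonies were fixed and stained with 0.2% crystal violet in 10% formalin/PBS, then counted. Surviving fraction = colonies in treated wells / colonies in control wells; IC₅₀ was taken from this.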

[3] = Solubility in hexane at 1.5 mg sonicated for 45 mins followed by centrifugation for 45 mins by UV/Vis spectroscopy; assay type: physicochemical; settings: 0.75 h; how it was run: as §1
[4] = Solubility in DMF at 1.5 mg sonicated for 45 mins followed by centrifugation for 45 mins by UV/Vis spectroscopy; assay type: physicochemical; settings: 0.75 h; how it was run: as §1
[5] = Solubility in toluene at 1.5 mg sonicated for 45 mins followed by centrifugation for 45 mins by UV/Vis spectroscopy; assay type: physicochemical; settings: 0.75 h; how it was run: as §1
HL-60 = assay: Cytotoxicity against human HL60 cells assessed as cell survival after 72 hrs by clonogenic assay; assay type: functional, cell-based; settings: HL-60, 72 h; how it was run: as §2
[6] = Solubility in ethyl acetate at 1.5 mg sonicated for 45 mins followed by centrifugation for 45 mins by UV/Vis spectroscopy; assay type: physicochemical; settings: 0.75 h; how it was run: as §1
[7] = Cytotoxicity against human NAMALWA cells assessed as cell survival after 72 hrs by clonogenic assay; assay type: functional, cell-based; settings: NAMALVA; how it was run: as §2
[8] = Solubility in methanol at 1.5 mg sonicated for 45 mins followed by centrifugation for 45 mins by UV/Vis spectroscopy; assay type: physicochemical; settings: 0.75 h; how it was run: as §1
[9] = Solubility in ethanol at 1.5 mg sonicated for 45 mins followed by centrifugation for 45 mins by UV/Vis spectroscopy; assay type: physicochemical; settings: 0.75 h; how it was run: as §1
[10] = Solubility in water at 1.5 mg sonicated for 45 mins followed by centrifugation for 45 mins by UV/Vis spectroscopy; assay type: physicochemical; settings: 0.75 h; how it was run: as §1
[11] = Solubility in chloroform at 1.5 mg sonicated for 45 mins followed by centrifugation for 45 mins by UV/Vis spectroscopy; assay type: physicochemical; settings: 0.75 h; how it was run: as §1
[12] = Solubility in DMSO at 1.5 mg sonicated for 45 mins followed by centrifugation for 45 mins by UV/Vis spectroscopy; assay type: physicochemical; settings: 0.75 h; how it was run: as §1

solubility [1]	solubility [2]	solubility [3]	solubility [4]	solubility [5]	solubility [6]	solubility [8]	solubility [9]	solubility [10]	solubility [11]	solubility [12]	SMILES	IC50 (Ramos) [nM]	IC50 (HL-60) [nM]	IC50 [7] [nM]
Insoluble	soluble	Insoluble	soluble	Insoluble	Insoluble	Insoluble	Insoluble	Insoluble	Insoluble	soluble	O=C(CCSSc1ccccn1)Nc1ccc2[nH]c(C(=O)Nc3ccc4[nH]c(C(=O)N5C[C@@H](CCl)c6c5cc(O)c5ccccc65)cc4c3)cc2c1	0.05	0.05	0.09
Insoluble	soluble	Insoluble	soluble	Insoluble	Insoluble	Insoluble	Insoluble	Insoluble	Insoluble	soluble	CC(=O)SCCC(=O)Nc1ccc2[nH]c(C(=O)Nc3ccc4[nH]c(C(=O)N5C[C@@H](CCl)c6c5cc(O)c5ccccc65)cc4c3)cc2c1	0.047	0.045	0.02
											O=C(Nc1ccc2[nH]c(C(=O)N3C[C@@H](CCl)c4c3cc(O)c3ccccc43)cc2c1)c1cc2cc([N+](=O)[O-])ccc2[nH]1		0.007	0.005
											Nc1ccc2[nH]c(C(=O)Nc3ccc4[nH]c(C(=O)N5C[C@@H](CCl)c6c5cc(O)c5ccccc65)cc4c3)cc2c1		0.03	0.005
											CSSCCC(=O)Nc1ccc2[nH]c(C(=O)Nc3ccc4[nH]c(C(=O)N5C[C@H]6CC67C5=CC(=O)c5ccccc57)cc4c3)cc2c1 (stereo not given in full)	0.015	0.012	0.012
